Experimental data taken from article PMC5114172 (Journal of applied toxicology : JAT, 2016).

System: PBMCs
Assay: IL-1β secretion assay
Format: cell-based, human
In short: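 NK cells, MD-PBMCs, PBMCs or granulocytes (1.5 million/mL) or PBMC+granulocytes (0.75 million/mL each), per donor, exposed 24 h, 48 h or 6 days to 0.05–5 μM test compound diluted from DMSO stock, with DMSO controls. Supernatants kept at −70 °C. IL-1β by sandwich ELISA: HRP detection antibody, acid-stopped substrate, A450 against standards. Detection limit 3 pg/mL; triplicates; ANOVA then t test versus control, p<0.05.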

`CCC[CH2][Sn][CH2]CCC` [DBT, Dibutyltin] was tested, and the “Interleukin 1 beta secreted” value (donor F148, 24 h, 1 μM DBT) was 11.6 ± 11.085 ng/mL, the “Interleukin 1 beta secreted” value (donor F148, 24 h, 2.5 μM DBT) was 12.133 ± 0.462 ng/mL and the “Interleukin 1 beta secreted” value (donor F148, 24 h, 5 μM DBT) was 11.867 ± 0.924 ng/mL. For the same compound, the “Interleukin 1 beta secreted” value (donor F148, 48 h, 0.05 μM DBT) was 15851 ± 836 ng/mL, the “Interleukin 1 beta secreted” value (donor F148, 48 h, 0.1 μM DBT) was 17620 ± 257 ng/mL and the “Interleukin 1 beta secreted” value (donor F148, 48 h, 0.25 μM DBT) was 18728 ± 597 ng/mL. The “Interleukin 1 beta secreted” value (donor F148, 48 h, 0.5 μM DBT) was 5493 ± 409 ng/mL, the “Interleukin 1 beta secreted” value (donor F148, 48 h, 1 μM DBT) was 2224 ± 329 ng/mL and the “Interleukin 1 beta secreted” value (donor F148, 48 h, 5 μM DBT) was 483 ± 358 ng/mL. For the same compound, the “Interleukin 1 beta secreted” value (donor F148, 6 day, 0.1 μM DBT) was 25 ± 0 ng/mL, the “Interleukin 1 beta secreted” value (donor F148, 6 day, 0.25 μM DBT) was 25 ± 1 ng/mL and the “Interleukin 1 beta secreted” value (donor F148, 6 day, 0.5 μM DBT) was 6 ± 0 ng/mL. For the same compound, the “Interleukin 1 beta secreted” value (donor F154, 24 h, 0.05 μM DBT) was 5.056 ± 0.273 ng/mL, the “Interleukin 1 beta secreted” value (donor F154, 24 h, 0.1 μM DBT) was 4.568 ± 0.168 ng/mL and the “Interleukin 1 beta secreted” value (donor F154, 24 h, 0.25 μM DBT) was 1.383 ± 0.123 ng/mL. The “Interleukin 1 beta secreted” value (donor F154, 24 h, 0.5 μM DBT) was 0.765 ± 0.084 ng/mL, the “Interleukin 1 beta secreted” value (donor F154, 24 h, 1 μM DBT) was 0.38 ± 0.013 ng/mL and the “Interleukin 1 beta secreted” value (donor F154, 24 h, 2.5 μM DBT) was 0.111 ± 0.067 ng/mL. The “Interleukin 1 beta secreted” value (donor F154, 48 h, 0.05 μM DBT) was 4249 ± 294 ng/mL, the “Interleukin 1 beta secreted” value (donor F154, 48 h, 0.1 μM DBT) was 4193 ± 556 ng/mL and the “Interleukin 1 beta secreted” value (donor F154, 48 h, 0.25 μM DBT) was 1687 ± 42 ng/mL. For the same compound, the “Interleukin 1 beta secreted” value (donor F154, 48 h, 0.5 μM DBT) was 1036 ± 128 ng/mL, the “Interleukin 1 beta secreted” value (donor F154, 48 h, 1 μM DBT) was 1325 ± 72 ng/mL and the “Interleukin 1 beta secreted” value (donor F154, 48 h, 2.5 μM DBT) was 378 ± 61 ng/mL. For the same compound, the “Interleukin 1 beta secreted” value (donor F154, 48 h, 5 μM DBT) was 193 ± 0 ng/mL, the “Interleukin 1 beta secreted” value (donor F154, 6 day, 0.05 μM DBT) was 3507 ± 155 ng/mL and the “Interleukin 1 beta secreted” value (donor F154, 6 day, 0.1 μM DBT) was 3300 ± 114 ng/mL. For the same compound, the “Interleukin 1 beta secreted” value (donor F154, 6 day, 0.25 μM DBT) was 3816 ± 464 ng/mL, the “Interleukin 1 beta secreted” value (donor F154, 6 day, 0.5 μM DBT) was 2056 ± 114 ng/mL and the “Interleukin 1 beta secreted” value (donor F154, 6 day, 1 μM DBT) was 2531 ± 464 ng/mL. The “Interleukin 1 beta secreted” value (donor F154, 6 day, 2.5 μM DBT) was 586 ± 179 ng/mL, the “Interleukin 1 beta secreted” value (donor F154, 6 day, 5 μM DBT) was 118 ± 146 ng/mL and the “Interleukin 1 beta secreted” value (donor F159, 24 h, 0.05 μM DBT) was 2.812 ± 0.15 ng/mL. For the same compound, the “fold increase in IL-1β secretion” value (donor F159, 24 h, 0.05 μM DBT) was 1.7 fold, the “Interleukin 1 beta secreted” value (donor F159, 24 h, 0.1 μM DBT) was 6.376 ± 0.233 ng/mL and the “fold increase in IL-1β secretion” value (donor F159, 24 h, 0.1 μM DBT) was 3.8 fold. For the same compound, the “Interleukin 1 beta secreted” value (donor F159, 24 h, 0.25 μM DBT) was 5.803 ± 0.15 ng/mL, the “fold increase in IL-1β secretion” value (donor F159, 24 h, 0.25 μM DBT) was 3.4 fold and the “Interleukin 1 beta secreted” value (donor F159, 24 h, 0.5 μM DBT) was 1.667 ± 0.112 ng/mL. For the same compound, the “Interleukin 1 beta secreted” value (donor F159, 24 h, 1 μM DBT) was 0.812 ± 0.065 ng/mL, the “Interleukin 1 beta secreted” value (donor F159, 48 h, 0.05 μM DBT) was 1034 ± 299 ng/mL and the “Interleukin 1 beta secreted” value (donor F159, 48 h, 0.1 μM DBT) was 1211 ± 71 ng/mL. The “Interleukin 1 beta secreted” value (donor F159, 48 h, 0.25 μM DBT) was 1243 ± 192 ng/mL, the “Interleukin 1 beta secreted” value (donor F159, 48 h, 0.5 μM DBT) was 1099 ± 93 ng/mL and the “Interleukin 1 beta secreted” value (donor F159, 48 h, 1 μM DBT) was 1246 ± 9 ng/mL. For the same compound, the “Interleukin 1 beta secreted” value (donor F159, 48 h, 2.5 μM DBT) was 532 ± 101 ng/mL, the “Interleukin 1 beta secreted” value (donor F159, 48 h, 5 μM DBT) was 565 ± 15 ng/mL and the “Interleukin 1 beta secreted” value (donor F159, 6 day, 0.05 μM DBT) was 210 ± 62 ng/mL. For the same compound, the “Interleukin 1 beta secreted” value (donor F159, 6 day, 0.1 μM DBT) was 236 ± 10 ng/mL, the “Interleukin 1 beta secreted” value (donor F159, 6 day, 0.25 μM DBT) was 507 ± 21 ng/mL and the “Interleukin 1 beta secreted” value (donor F159, 6 day, 0.5 μM DBT) was 229 ± 7 ng/mL. For the same compound, the “Interleukin 1 beta secreted” value (donor F159, 6 day, 1 μM DBT) was 256 ± 12 ng/mL, the “Interleukin 1 beta secreted” value (donor F159, 6 day, 2.5 μM DBT) was 52 ± 1 ng/mL and the “Interleukin 1 beta secreted” value (donor F159, 6 day, 5 μM DBT) was 51 ± 9 ng/mL. The “Interleukin 1 beta secreted” value (donor F173, 24 h, 0.05 μM DBT) was 7.072 ± 0.935 ng/mL, the “Interleukin 1 beta secreted” value (donor F173, 24 h, 0.1 μM DBT) was 8.1 ± 0.822 ng/mL and the “Interleukin 1 beta secreted” value (donor F173, 24 h, 0.25 μM DBT) was 4.443 ± 0.405 ng/mL. The “Interleukin 1 beta secreted” value (donor F173, 24 h, 0.5 μM DBT) was 20.063 ± 1.077 ng/mL, the “Interleukin 1 beta secreted” value (donor F173, 24 h, 1 μM DBT) was 9.989 ± 0.155 ng/mL and the “Interleukin 1 beta secreted” value (donor F173, 24 h, 2.5 μM DBT) was 3.813 ± 0.058 ng/mL. The “Interleukin 1 beta secreted” value (donor F173, 24 h, 5 μM DBT) was 2.517 ± 0.073 ng/mL, the “Interleukin 1 beta secreted” value (donor F173, 48 h, 0.05 μM DBT) was 614 ± 63 ng/mL and the “Interleukin 1 beta secreted” value (donor F173, 48 h, 0.1 μM DBT) was 500 ± 41 ng/mL. For the same compound, the “Interleukin 1 beta secreted” value (donor F173, 48 h, 0.25 μM DBT) was 425 ± 20 ng/mL, the “Interleukin 1 beta secreted” value (donor F173, 48 h, 0.5 μM DBT) was 745 ± 36 ng/mL and the “Interleukin 1 beta secreted” value (donor F173, 48 h, 1 μM DBT) was 2064 ± 194 ng/mL. For the same compound, the “Interleukin 1 beta secreted” value (donor F173, 48 h, 2.5 μM DBT) was 591 ± 32 ng/mL, the “Interleukin 1 beta secreted” value (donor F173, 48 h, 5 μM DBT) was 478 ± 32 ng/mL and the “Interleukin 1 beta secreted” value (donor F173, 6 day, 0.05 μM DBT) was 465 ± 151 ng/mL. The “Interleukin 1 beta secreted” value (donor F173, 6 day, 0.1 μM DBT) was 398 ± 28 ng/mL, the “Interleukin 1 beta secreted” value (donor F173, 6 day, 0.25 μM DBT) was 453 ± 16 ng/mL and the “Interleukin 1 beta secreted” value (donor F173, 6 day, 0.5 μM DBT) was 932 ± 8 ng/mL. For the same compound, the “Interleukin 1 beta secreted” value (donor F173, 6 day, 1 μM DBT) was 690 ± 15 ng/mL, the “Interleukin 1 beta secreted” value (donor F173, 6 day, 2.5 μM DBT) was 181 ± 8 ng/mL and the “Interleukin 1 beta secreted” value (donor F173, 6 day, 5 μM DBT) was 145 ± 2 ng/mL.
